experiment: Neuroprotective activity in human SH-SY5Y cells assessed as reduction in 1-methyl-4-phenylpyridinium ion-induced cell death after 48 hrs by MTT assay; assay type: functional, cell-based
Outline: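 SH-SY5Y cells in DMEM with 10% heat-inactivated FBS and 1% penicillin/streptomycin were seeded at 2 × 10^4 cells/well for 24 h, then exposed to 2 mM MPP+ for 48 h. MTT (0.5 mg/mL in PBS) was added for 4 h at 37 °C, formazan dissolved in DMSO and absorbance read at 540 nm. EC50 is the concentration giving half-maximal protection, mean of triplicates.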

Compound	EC50 [µM]
C=CC(C)(C)c1c(O)cc(O)c2c(=O)c3c4c(c(O)cc3oc12)OC(C)(C)C=C4	> 50
C=CC(C)(C)c1c(OC)cc(O)c2c(=O)c3c(cc(O)c4oc(C(C)(C)O)cc43)oc12	10.3
CC1Oc2cc3oc4c5c(c(O)cc4c(=O)c3c(O)c2C1(C)C)OC(C(C)(C)O)C5 (stereo not given)	> 50
C=CC(C)(C)c1c(OC)cc(O)c2c(=O)c3c(CC=C(C)C)c(O)c(O)cc3oc12 [CUDRAXANTHONE D]	> 50
CC(C)=CCc1c(O)c(O)cc2oc3c4c(cc(O)c3c(=O)c12)OC(C)C4(C)C (stereo not given) [CUDRATRICUSXANTHONE J]	8.1
CC1Oc2cc3oc4c5c(c(O)cc4c(=O)c3c(O)c2C1(C)C)OC(C)(C)C(O)C5 (stereo not given)	> 50
CC1(C)C=Cc2c(c(O)cc3oc4c5c(cc(O)c4c(=O)c23)OC(CO)C5(C)C)O1 (stereo not given)	> 50
C=C(C)C(O)Cc1c(OC)c(O)cc2oc3c4c(cc(O)c3c(=O)c12)OC(CO)C4(C)C (stereo not given)	> 50
C=C(C)C(=O)Cc1c(OC)c(O)cc2oc3c4c(cc(O)c3c(=O)c12)OC(CO)C4(C)C (stereo not given)	> 50
CC(C)=CCOc1c2occc2cc2ccc(=O)oc12 [PENTOSALEN]	> 50
CC(C)=CCc1c(O)c(O)cc2c(=O)c3c4c(c(O)cc3oc12)C(C)(C)C(C)O4 (stereo not given)	> 50
COc1c(C(C)=O)ccc2c1C=CC(C)(C)O2	> 50
C=CC(C)(C)c1c(OC)cc(O)c2c(=O)c3c(CC(O)C(=C)C)c(O)c(O)cc3oc12 (stereo not given)	> 50
CC(C)=CCc1c2c(c(O)c3c(=O)c4ccc(O)c(O)c4oc13)C(C)(C)C(C)O2 (stereo not given)	> 50
CC(C)=CCOc1c2ccoc2cc2oc(=O)ccc12 [ISOIMPERATORIN]	> 50
C=CC(C)(C)c1c(O)cc(O)c2c(=O)c3c4c(c(O)cc3oc12)O[C@@H](C(C)(C)O)C4	> 50
C[C@H]1[C@H](C)CC[C@]2(C)CC[C@]3(C)C(=CC[C@@H]4[C@@]5(C)CC[C@H](O)C(C)(C)[C@@H]5CC[C@]43C)[C@H]12	> 50
C=C(C)[C@@H]1CC[C@]2(C(=O)O)CC[C@]3(C)[C@H](CC[C@@H]4[C@@]5(C)CC[C@H](O)C(C)(C)[C@@H]5CC[C@]43C)[C@@H]12 [BETULINIC ACID]	4.3
CC(C)=CCc1cc2ccc(=O)oc2cc1O [DEMETHYLSUBEROSIN]	0.2
CC1Oc2cc(O)c3c(=O)c4c5c(c(O)cc4oc3c2C1(C)C)OC(C)(C)C=C5 (stereo not given)	> 50
CC1(C)C=Cc2c(c(O)cc3c(=O)c4c(O)c5c(cc4oc23)OC(CO)C5(C)C)O1 (stereo not given)	> 50
COCc1ccc(O)cc1	> 50
CC(C)=CC1Oc2cc(O)ccc2-c2oc3cc4c(c(O)c3c(=O)c21)C=CC(C)(C)O4 (stereo not given) [CUDRAFLAVONE A]	> 50
COC(=O)c1ccc(O)cc1O [METHYL 2,4-DIHYDROXYBENZOATE]	> 50
C=C1CC[C@H](O)C(C)(C)[C@@H]1CC/C(C)=C/CC/C=C(\C)CC/C=C(\C)CCC=C(C)C	> 50

experiment: Neuroprotective activity in human SH-SY5Y cells assessed as reduction in 6-OHDA-induced cell death measured after 24 hrs by MTT assay; assay type: functional, cell-based
Outline: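 Cells were seeded at 2 × 10^4 per well and grown 24 h in DMEM with 10% heat-inactivated FBS at 37 °C under 5% CO2. They were then co-treated with graded sample concentrations and 100 μM 6-OHDA for 24 h. Viability was by MTT (0.5 mg/mL, 4 h, 37 °C), DMSO solubilization and A540. EC50 is half-maximal protection, mean of triplicate determinations.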

Compound	EC50 [µM]
COc1cc(/C=C/C(=O)CC(=O)/C=C/c2ccc(O)c(OC)c2)ccc1O [CURCUMIN]	6.2
CC1(C)CCc2cc(C3CC(=O)c4c(O)cc5c(c4O3)CCC(C)(C)O5)c(O)cc2O1 (stereo not given)	9.1
CC1(C)CC[C@]2(C)CC[C@]3(C)[C@H]4CC=C5[C@@H](CC[C@H](O)C5(C)C)[C@]4(C)CC[C@@]3(C)[C@@H]2C1 [GLUTINOL]	12.9
CCCCCCCC/C=C\CCCCCCCC(=O)O [OLEIC ACID]	9.5
CC(C)=CCOc1c2ccoc2cc2oc(=O)ccc12 [ISOIMPERATORIN]	9.2
CC1(C)C=Cc2cc3ccc(=O)oc3cc2O1 [XANTHYLETIN]	8
CC(C)=CC1Oc2cc(O)ccc2-c2oc3cc4c(c(O)c3c(=O)c21)C=CC(C)(C)O4 (stereo not given) [CUDRAFLAVONE A]	15.5
O=c1ccoc2cc(O)cc(O)c12	1.9
O=Cc1ccc(O)cc1 [4-HYDROXYBENZALDEHYDE]	30.2
C=C1CC[C@H](O)C(C)(C)[C@@H]1CC/C(C)=C/CC/C=C(\C)CC/C=C(\C)CCC=C(C)C	7.2

experiment: Neuroprotective activity in human SH-SY5Y cells assessed as reduction in oxygen glucose deprivation-induced cell death incubated for 16 hrs under hypoxic condition followed by incubation for 24 hrs under normoxic condition by MTT assay; assay type: functional, cell-based
Outline: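 After 24 h plating (2 × 10^4/well, DMEM with 10% FBS and glucose), medium was switched to serum- and glucose-free RPMI and samples or vehicle added. Cells were held 16 h under 95% N2/5% CO2, then reoxygenated 24 h in RPMI with 10% FBS and glucose at 37 °C. Viability was by MTT at A540. EC50 is half-maximal protection, mean of triplicates.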

Compound	EC50 [µM]
C=CC(C)(C)c1c(O)cc(O)c2c(=O)c3c4c(c(O)cc3oc12)OC(C)(C)C=C4	33.3
C=CC(C)(C)c1c(OC)cc(O)c2c(=O)c3c(cc(O)c4oc(C(C)(C)O)cc43)oc12	> 50
CC1Oc2cc3oc4c5c(c(O)cc4c(=O)c3c(O)c2C1(C)C)OC(C(C)(C)O)C5 (stereo not given)	6
C=CC(C)(C)c1c(OC)cc(O)c2c(=O)c3c(CC=C(C)C)c(O)c(O)cc3oc12 [CUDRAXANTHONE D]	4.8
CC(C)=CCc1c(O)c(O)cc2oc3c4c(cc(O)c3c(=O)c12)OC(C)C4(C)C (stereo not given) [CUDRATRICUSXANTHONE J]	> 50
CC1Oc2cc3oc4c5c(c(O)cc4c(=O)c3c(O)c2C1(C)C)OC(C)(C)C(O)C5 (stereo not given)	23.6
CC1(C)C=Cc2c(c(O)cc3oc4c5c(cc(O)c4c(=O)c23)OC(CO)C5(C)C)O1 (stereo not given)	8.9
C=C(C)C(O)Cc1c(OC)c(O)cc2oc3c4c(cc(O)c3c(=O)c12)OC(CO)C4(C)C (stereo not given)	28.5
C=C(C)C(=O)Cc1c(OC)c(O)cc2oc3c4c(cc(O)c3c(=O)c12)OC(CO)C4(C)C (stereo not given)	13.2
CC(C)=CCOc1c2occc2cc2ccc(=O)oc12 [PENTOSALEN]	8.4
CC(C)=CCc1c(O)c(O)cc2c(=O)c3c4c(c(O)cc3oc12)C(C)(C)C(C)O4 (stereo not given)	34.9
COc1c(C(C)=O)ccc2c1C=CC(C)(C)O2	22.3
NCCC(=O)N[C@@H](Cc1c[nH]cn1)C(=O)O [CARNOSINE]	3
C=CC(C)(C)c1c(OC)cc(O)c2c(=O)c3c(CC(O)C(=C)C)c(O)c(O)cc3oc12 (stereo not given)	2.9
CC(C)=CCc1c2c(c(O)c3c(=O)c4ccc(O)c(O)c4oc13)C(C)(C)C(C)O2 (stereo not given)	17.2
CC(C)=CCOc1c2ccoc2cc2oc(=O)ccc12 [ISOIMPERATORIN]	3.5
C=CC(C)(C)c1c(O)cc(O)c2c(=O)c3c4c(c(O)cc3oc12)O[C@@H](C(C)(C)O)C4	12.2
C[C@H]1[C@H](C)CC[C@]2(C)CC[C@]3(C)C(=CC[C@@H]4[C@@]5(C)CC[C@H](O)C(C)(C)[C@@H]5CC[C@]43C)[C@H]12	13.3
CC(C)=CCc1cc2ccc(=O)oc2cc1O [DEMETHYLSUBEROSIN]	8.6
CC1Oc2cc(O)c3c(=O)c4c5c(c(O)cc4oc3c2C1(C)C)OC(C)(C)C=C5 (stereo not given)	3.5
CC1(C)C=Cc2c(c(O)cc3c(=O)c4c(O)c5c(cc4oc23)OC(CO)C5(C)C)O1 (stereo not given)	11.2
COCc1ccc(O)cc1	7.9
CC(C)=CC1Oc2cc(O)ccc2-c2oc3cc4c(c(O)c3c(=O)c21)C=CC(C)(C)O4 (stereo not given) [CUDRAFLAVONE A]	13.5
COC(=O)c1ccc(O)cc1O [METHYL 2,4-DIHYDROXYBENZOATE]	35.5
C=C1CC[C@H](O)C(C)(C)[C@@H]1CC/C(C)=C/CC/C=C(\C)CC/C=C(\C)CCC=C(C)C	6.5
